High-throughput results deposited in PubChem BioAssay by Johns Hopkins Ion Channel Center.
KCNK9 inh = human KCNK9 channel inhibition; B-score at 10 µM; 310,000 compounds, 1.2% hits; Q9NPC2; HEK293 KCNK9, FluxOR thallium flux fluorescence; hits give low values;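 active = ratio B-score over 3 SD below the library mean, with starting fluorescence within 5 SD of its mean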;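 note: negative B-score means less thallium flux so channel inhibition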
KCNQ1 act = human KCNQ1 channel potentiation or activation | P51787 | CHO-K1 KCNQ1, thallium flux FluxOR fluorescence; hits give high values | B-score at 10 µM | 310,000 compounds, 0.35% hits | AID 2648;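 active = fluorescence ratio B-score, a plate-corrected score, at least three library SD, with initial intensity B-score within 5 SD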
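Assay system: stable KCNQ1 CHO-K1 line; medium: assay buffer, equal DMSO in all wells; timing: 90 min dye loading and 20 min compound exposure, both at room temperature; technique: kinetic FluxOR thallium fluorescence, 10-s 1-Hz baseline, 110-s post-stimulus read; read-out basis: B score of baseline-normalized fluorescence ratio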
Kir21 inh = blocks the mouse Kir2.1 inward-rectifier potassium channel; P35561; B-score at 10 µM; AID 1672; 310,000 compounds, 0.85% hits; HEK293-Kir2.1, FluxOR thallium flux fluorescence; hits give low values;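 active = fluorescence ratio B-score at or below minus 3 SD of library scores, with starting-brightness B-score within 2 SD, cut at about -4.2 in these data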;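 note: channel flux triggered by added potassium and thallium sulfate stimulus; B-score of peak minus minimum fluorescence over baseline after thallium stimulus; more negative B-score means stronger Kir2.1 block with less thallium influx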
Target sequence (P35561 whole entry, looked up): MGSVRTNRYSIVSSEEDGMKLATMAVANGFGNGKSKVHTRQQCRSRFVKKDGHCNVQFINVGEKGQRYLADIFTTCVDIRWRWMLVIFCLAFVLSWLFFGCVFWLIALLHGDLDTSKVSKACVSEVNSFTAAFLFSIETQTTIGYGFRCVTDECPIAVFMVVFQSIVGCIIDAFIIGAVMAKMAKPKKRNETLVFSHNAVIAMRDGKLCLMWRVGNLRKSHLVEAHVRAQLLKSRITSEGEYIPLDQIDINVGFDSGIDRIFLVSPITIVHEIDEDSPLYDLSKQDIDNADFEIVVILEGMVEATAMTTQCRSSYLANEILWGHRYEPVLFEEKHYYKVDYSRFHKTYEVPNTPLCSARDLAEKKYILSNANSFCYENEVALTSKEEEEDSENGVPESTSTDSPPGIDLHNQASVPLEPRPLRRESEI
KCNQ1 block = human KCNQ1 channel inhibition; P51787; CHO-K1 KCNQ1, FluxOR thallium flux fluorescence; hits give high values; B-score at 10 µM; 310,000 compounds, 1.3% hits; AID 2642;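 active = compounds whose thallium flux B-score, printed positive for inhibition, exceeds three library SD while starting fluorescence stays within three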;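 note: channel opened by potassium depolarization with thallium stimulus after 20 min compound exposure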
hERG protect = compounds protecting human hERG from proarrhythmic drug block. CHO-hERG, FluxOR thallium flux, dofetilide IC70 present. activation (rescue from dofetilide block), less the hit threshold, % at 10 µM. 310,000 compounds, 0.51% hits;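 active = activation above the mean of controls blocked by dofetilide plus 5 SD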;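 note: thallium influx through hERG after potassium depolarization seen as dye fluorescence rise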
KCNK3 inh = human KCNK3 channel inhibition, primary screen; O14649; CHO-KCNK3 thallium flux, FluxOR fluorescence; hits give low values; B-score at 10 µM; 340,000 compounds, 0.84% hits;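 active = B-score under library mean minus 4 SD, starting fluorescence ratio at most library mean plus 5 SD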;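 note: more negative B-score means stronger inhibition of thallium flux through KCNK3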
Numbers stand for hits; - = inactive; . = no result shown; ! = not active in a repeat. This is a sample that favours compounds with a hit; in the whole collection about 3.7% have one here.

SMILES | KCNK9 inh | KCNQ1 act | Kir21 inh | KCNQ1 block | hERG protect | KCNK3 inh
O=C(NC(=S)Nc1ccccn1)c1cc(-c2ccccc2)nc2ccccc12 | - | 8 | - | - | - | -
NC(=O)C1CCN(Cc2cccc(OCc3ccccc3)c2)CC1 | - | - | - | - | - | -
CC(=O)N(C)c1ccc(NC(=O)Cc2cccs2)cc1 | - | - | - | - | - | -
C=CCn1c(SCN2C(=O)c3ccccc3C2=O)nc2ccc(Cl)cc2c1=O | - | 9 | - | - | - | -
CC1=C(C)/C(=N\OS(=O)(=O)c2ccccc2)C=CC1=O | - | - | -11 | - | - | -
O=C(N/N=C/c1cn(-c2ccccc2)nc1-c1cc2ccccc2o1)c1cccnc1 | - | - | - | 6 | - | -
Cc1ccc(CSCCNC(=O)CCSc2ccccc2)cc1 | - | - | - | - | - | -
CC(C)(C)c1cc(O)c(C(C)(C)C)cc1O | -8.51 | 8 | - | - | - | .
COc1ccc2c(c1)O[C@@H](c1cccc(C(F)(F)F)c1)[C@H](OC(=O)NCCc1ccc(OC)c(OC)c1)C2=O | - | 8 | - | - | 8.4 | .
Cc1ccc(C(=O)N2CC(=O)NC(=O)C2)cc1 | - | - | - | - | 5.3 | -
CCCCC(CC)C(=O)Nc1ccc(C)c(O)c1 (stereo unspecified) | -7.48 | - | - | - | - | -
CCOC(=O)[C@@H]1[C@H]2COc3ccc(Br)cc3[C@@H]2N2C(=O)N(c3ccc(OC)cc3)C(=O)[C@@]12C | . | . | . | . | . | -
CCOC(=O)C1CCN(Cc2ccc(OC)c(C)c2OC)CC1 | - | - | - | - | - | -
CC(=O)NC12CC3CC(C1)CC(C(=O)Nc1nc4ccc(S(C)(=O)=O)cc4s1)(C3)C2 | - | - | - | - | - | -
Cc1ccc(-c2nc3c(Cl)cc(Cl)cc3c(=O)n2O)cc1 | - | 105 | - | - | 55 | -
CCOc1ccccc1C1c2cc3c(cc2OC(C)(N2CCCC2)C1C)OCO3 (stereo unspecified) | - | - | - | - | - | -
Cn1c(=O)c(NCCO)c2c3c(cccc31)C(=O)c1ccccc1-2 | - | - | - | 25 | - | -
CC(=O)c1c(C)[nH]c(C(=O)Nc2cccc(C(F)(F)F)c2)c1C | - | 7 | - | - | - | -
Cc1ccc(CSc2nc3c(c(SCC(=O)O)n2)CCCC3)cc1 | - | - | - | - | - | -
COc1ccc(CCNC(=O)COC(=O)Cc2cccc3ccccc23)cc1 | - | - | -12 | - | - | -
O=[N+]([O-])c1ccc(NC(=S)NCCc2ccc(Cl)cc2)cc1 | - | - | - | 8 | - | -
Nc1ccc2nc3c(=O)n(CCc4ccccc4)c(=O)[nH]c3nc2c1 | - | - | - | 8 | - | -
COc1cc2cc(C(=O)N3CCC(Cc4ccccc4)CC3)[nH]c2cc1OC | - | - | - | - | - | -
COC1=CC(=O)C=C(OC)C1(O)CC(C)=O | . | . | . | . | . | -
CCOc1ccc(CCNC(=O)COC(=O)CNS(=O)(=O)c2ccc(NC(C)=O)cc2)cc1OCC | - | - | - | - | - | -
SMILES | KCNK9 inh | KCNQ1 act | Kir21 inh | KCNQ1 block | hERG protect | KCNK3 inh
COc1cc(C(C)=O)ccc1OCC(=O)Nc1ccccc1N1CCCCC1 | - | - | - | - | - | -
CCCCC1(CC)SCC(=O)NC1=O (stereo unspecified) | . | . | . | . | . | -
CC[n+]1ccc(/C=C/c2ccc(N(C)C)cc2)c2ccccc21 | . | . | . | . | . | -9.9
COc1ccc(NC2(c3ccccc3)OC(=O)c3ccccc32)cc1 (stereo unspecified) | - | - | - | - | - | -
CC1=NN(/C(=N\c2nnc(C)s2)Nc2ccc(C(C)(C)C)cc2)[C@H](c2ccc(C)cc2)S1 | - | - | - | 8 | - | -
C=CCc1ccccc1OCC(O)CN1CCN(Cc2ccc3c(c2)OCO3)CC1 (stereo unspecified) | - | - | -4.56! | - | - | -
Cc1cc(C)n(-c2ccc(Cl)c(C(=O)Nc3cc(C(F)(F)F)ccc3Cl)n2)n1 | - | - | - | - | - | -
C[C@H](CO)N1C[C@H](C)[C@@H](CN(C)C(=O)NC2CCCCC2)Oc2c(NC(=O)C3CC3)cccc2C1=O | . | . | . | . | . | -
O=c1cc(-c2ccccc2Cl)oc2ccc([N+](=O)[O-])c(O)c12 | - | - | - | - | - | -
CCC(C)NC(=O)c1cc(-c2ccc3c(c2)OCO3)on1 (stereo unspecified) | - | - | - | - | - | -
COC(=O)NC(=S)Nc1ccc(Oc2ccc(Cl)cc2Cl)c(Cl)c1 | - | 16 | - | - | - | -
